Bioassay records deposited in PubChem BioAssay by The Scripps Research Institute Molecular Screening Center.
Shown are actives, neighbours in structure and some others; about 1.8% of the full set was active somewhere.
CHRM5 PAM: potentiates acetylcholine response at human M5 receptor. P08912. CHO-K1 hM5, Fluo-8 calcium, ACh EC20 PAM; 0% = ACh EC20, 100% = ACh EC100. activation, % at 3 µM. 360,000 tested, 0.3% active. AID 624038;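 active = activation above the run cutoff, the mean activation of all test compounds plus 3 SD, cut at about 18% in these data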
Target sequence (P08912 whole entry, looked up): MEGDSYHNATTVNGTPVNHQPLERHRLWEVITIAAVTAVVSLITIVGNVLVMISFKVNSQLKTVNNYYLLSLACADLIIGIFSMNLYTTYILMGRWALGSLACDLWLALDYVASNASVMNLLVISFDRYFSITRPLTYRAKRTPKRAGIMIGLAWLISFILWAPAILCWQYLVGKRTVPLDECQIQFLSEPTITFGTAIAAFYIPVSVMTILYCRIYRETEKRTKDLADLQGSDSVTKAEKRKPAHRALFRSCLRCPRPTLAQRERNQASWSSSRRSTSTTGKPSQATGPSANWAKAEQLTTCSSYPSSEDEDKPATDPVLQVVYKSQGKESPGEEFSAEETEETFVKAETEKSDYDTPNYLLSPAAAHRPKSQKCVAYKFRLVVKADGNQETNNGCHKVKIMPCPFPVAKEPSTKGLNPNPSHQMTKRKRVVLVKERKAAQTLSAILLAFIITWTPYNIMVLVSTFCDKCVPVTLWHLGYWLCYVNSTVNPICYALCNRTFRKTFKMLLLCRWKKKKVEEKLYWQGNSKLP
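Probe or stimulus: acetylcholine, EC20 level; Assay system: human M5 receptor in CHO-K1 cells; Schedule: compound preincubation 140 s before EC20 acetylcholine addition; Technique: intracellular calcium via Fluo-8 fluorescence; Dosing: single-point, 3 µM nominal; Read-out basis: percent activation from peak-over-basal fluorescence ratio, scaled EC20-to-EC100 acetylcholine; Repeats: one well per compound, no replicates.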
M4 antag: blocks acetylcholine activation of human M4 receptor. 360,000 tested, 0.73% active. AID 624125. inhibition, % at 3 µM. CHO-hM4 cells, ACh EC80, Fluo-8 calcium fluorescence. P08173;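 active = inhibition above its plate's cutoff, the mean inhibition of sample wells plus 3 SD, cut at about 27% in these data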;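 also: 0% = acetylcholine EC80 with DMSO and 100% = DMSO without agonist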
CHRM4 PAM: potentiates acetylcholine response at human M4 receptor; 360,000 tested, 0.4% active; CHO-K1 hM4/Gqi5, Fluo-8 calcium fluorescence, ACh EC20; 0% = ACh EC20, 100% = maximal ACh; activation, % at 3 µM; P08173;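 active = activation above its plate's cutoff, the mean activation of sample wells plus 3 SD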
M5 antag: CHRM5 antagonism in calcium assay; P08912; CHO-hM5 cells, Fluo-8 calcium fluorescence, ACh EC80; inhibition, % at 3 µM; 360,000 tested, 0.59% active; AID 624040;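 active = inhibition above a per-plate cutoff, the mean of that plate's test compounds plus 3 SD, cut at about 27% in these data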;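 also: 0% = acetylcholine EC80 with DMSO and 100% = DMSO without agonist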
CHRM5 agonist: agonists of human muscarinic M5 receptor (CHRM5); P08912; CHO-K1 hM5 cells, Fluo-8 calcium fluorescence; 0% DMSO wells, 100% maximal acetylcholine response; activation, % at 3 µM; 360,000 tested, 0.19% active;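 active = activation above the run's mean over test compounds plus 3 SD, cut at about 23% in these data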;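 also: signal is peak over basal fluorescence ratio across the kinetic read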
M4 ag: agonists of human muscarinic M4 receptor (CHRM4); 360,000 tested, 0.14% active; P08173; activation, % at 3 µM; AID 624127; CHO-K1 hM4/Gqi5, Fluo-8 calcium fluorescence; vehicle 0%, full acetylcholine response 100%;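 active = activation above the run mean over all test wells plus 3 SD, cut at about 32% in these data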;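 also: peak over basal fluorescence ratio per well then scaled between controls; 0% = DMSO wells and 100% = acetylcholine at EC100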
Starred values were filed as active, the others as inactive.

SMILES | CHRM5 PAM | M4 antag | CHRM4 PAM | M5 antag | CHRM5 agonist | M4 ag
O=C(O)c1ccccc1-c1c2cc(I)c(=O)c(I)c-2oc2c(I)c(O)c(I)cc12 | -20 | 57* | -19 | 38* | 107* | 254*
CCCCCc1c(-c2ccccc2OC)ncn1CCc1ccccc1OC | -23 | 34* | -13 | 32* | 4 | 13
CCCCn1nnnc1C(c1cc2ccccc2o1)N1CCN(c2c(C)cccc2C)CC1 (stereo unspecified) | -5 | -1 | 4 | 2 | 0 | 0
CN(C(=O)CSc1nccc(=O)[nH]1)C1CCCCC1 | 17 | -17 | 22* | -7 | -1 | 1
Cc1cc(N2CCN(C(C(=O)NC3CCCC3)C(C)C)CC2)c2ccccc2n1 (stereo unspecified) | -3 | 0 | -1 | 6 | -1 | 0
Cc1cc(C)c2c(N)c(C(=O)NCc3ccco3)sc2n1 | 3 | -1 | 50* | 1 | -1 | 8
Cc1ccccc1C(=O)NCC(=O)N1CCN(C/C=C/c2ccccc2)CC1 | 0 | -2 | 1 | -2 | 1 | 3
COc1ccc(CN2C(=NC(=O)C3CCCO3)SC3CS(=O)(=O)CC32)cc1OC (stereo unspecified) | -2 | -6 | 10 | 26 | -2 | 0
OC(C#CCN1CCCC1)(c1ccccc1)c1cccnc1 (stereo unspecified) | -31 | 86* | -17 | 76* | -22 | 0
N#Cc1ccc[n+](CC(=O)c2ccc(Cl)cc2)c1 | 23* | -18 | 3 | -10 | 5 | 1
C[C@@]12C(=O)Nc3ccc(Cl)cc3C(=O)N1[C@H]1c3ccccc3OC[C@@H]1[C@@H]2c1ccccc1 | -28 | 41* | -7 | 20 | -3 | 0
CCc1ccc(C(=O)NNC(=O)C2CC(=O)N(Cc3ccccc3)C2)cc1 (stereo unspecified) | 1 | -7 | 3 | 1 | -1 | 0
CCCOC1CCCN(C(=O)c2cc(Cl)c(Cl)cc2C(=O)O)C1 (stereo unspecified) | -11 | 9 | -6 | 5 | 25* | 3
Cc1sc2nc(CSCC(=O)Nc3ccccc3C#N)[nH]c(=O)c2c1C | 3 | -6 | 38* | -1 | 1 | 1
COC(=O)C1=C(C(=O)OC)[C@]2([C@H]3CCCCN[C@@H](Cc4ccccc4)C(=O)N3Cc3ccccc3)C=C[C@H]1O2 | -17 | 11 | -6 | 11 | -5 | 0
CC(C)C(C(=O)Nc1ccccc1F)N1C(=O)c2ccccc2C1=O (stereo unspecified) | 20* | 1 | 4 | -9 | 8 | 0
CC(=O)Nc1cccc2ccc(O)cc12 | 3 | -11 | 16* | 5 | -2 | 0
CCOC(=O)C(Cc1ccnc2ccccc12)=NO | -5 | 2 | -1 | 19 | -4 | 6
O=C(O)CCC(=O)NNc1ncnc2ccccc12 | -10 | 4 | -4 | 4 | -2 | 1
O=C(Cc1ccc(S(=O)(=O)N2CCOCC2)s1)NCCOc1ccccc1 | 3 | 6 | 4 | -4 | 3 | 4
O=C(CN1CCOCC1)Nc1nc2cc([N+](=O)[O-])ccc2s1 | 13 | -12 | 27* | 5 | -3 | 4
CN1CCN(C(=O)c2ccc3c(Cl)c4c(nc3c2)CCCC4)CC1 | 5 | 6 | 15* | 10 | -3 | 1
Cc1n[nH]c(C)c1CCCCOc1ccccc1[N+](=O)[O-] | -24 | 13 | -13 | 34* | -6 | 13
CN(CC(=O)Nc1cccc(F)c1)C(=O)CCC1CCCCC1 | 7 | -3 | 18* | -6 | 1 | 2
Cc1cccc(N2C(=O)c3cccc4c(N(C)CCO)ccc(c34)C2=O)c1 | -17 | 21 | -25 | 23 | 42* | 38*
SMILES | CHRM5 PAM | M4 antag | CHRM4 PAM | M5 antag | CHRM5 agonist | M4 ag
N#C/C(=C/c1ccc(N2CCCCC2)o1)C(=O)Nc1ccc(Cl)cc1 | -26 | 45* | -19 | 55* | 56* | 170*
Cc1cc(-c2ccc(S(=O)(=O)N3CCN(C)CC3)s2)on1 | -13 | -2 | 6 | 35* | -8 | 1
CCCCN1Cc2c(nc3cc(-c4ccco4)[nH]n3c2=O)C1=O | -4 | -5 | 0 | 9 | 2 | 0
O=C(CN1C(=O)NC(c2ccccc2)(c2ccccc2)C1=O)NCCc1ccc(F)cc1 | -6 | -8 | -4 | 14 | 4 | 15
COc1cc2c(C#N)c(N3CCc4ccccc4C3)nc(N)c2c(N)n1 | 37* | -4 | 10 | 1 | 16 | 1
COc1ccc2nc(C)cc(Nc3ccc(N4CCN(C)CC4)cc3)c2c1 | 6 | -1 | -3 | 5 | -8 | 0
CN(C)CCOC1c2ccccc2CSc2ccccc21 (stereo unspecified) | -28 | 98* | -16 | 99* | -19 | 1
CCc1nccn1S(=O)(=O)c1cc(OC)ccc1OC | -3 | 9 | -5 | 10 | 0 | 0
O=C(Nc1ccccc1)Nc1ncc([N+](=O)[O-])s1 | -15 | 13 | -8 | 28* | 11 | 16
CCc1nnc(NC(=O)c2cc(-c3ccccn3)nc3ccccc23)s1 | 2 | -2 | 19* | 5 | 5 | 1
CN(Cc1ccc(Cl)c(Cl)c1)C(=O)c1ccccc1SCC(=O)N1CCCC1 | -4 | -9 | -1 | -2 | 1 | 8
OC[C@@H]1CN(Cc2ccc(F)cc2)C[C@H](n2cnc3c(N4CCOCC4)ncnc32)O1 | -4 | -12 | 6 | -1 | 3 | 3
N=c1c(C(=O)NCC2CCCO2)cc2c(=O)n3ccccc3nc2n1Cc1ccccc1Cl (stereo unspecified) | 3 | 4 | 3 | -1 | -1 | 1
COc1ccc(C(=O)N(C)C2CCCc3ccccc32)cc1OC1CCN(C(C)C)CC1 (stereo unspecified) | -5 | 15 | -10 | 17 | -8 | 0
CCNc1ccc(C(=O)OCC(=O)NCCN2C(=O)CSC2=O)cc1[N+](=O)[O-] | 22* | -8 | 6 | -10 | 5 | 3
Cc1ccc(NC(=O)C(C)Sc2nc(-c3ccccc3)cc(=O)[nH]2)cc1 (stereo unspecified) | 3 | -1 | -1 | 1 | -4 | 1
COc1ccc2cc(OCC(=O)NNC(=O)Nc3ccc(F)cc3)ccc2c1 | 6 | -13 | 8 | -5 | -5 | 3
O=C(/C=C/c1cc2ccccc2o1)c1ccccc1O | -8 | -12 | 8 | 5 | -10 | -1
O=C1NCCN1CCNS(=O)(=O)c1ccc(F)c(Cl)c1 | 3 | 7 | -4 | 2 | 0 | 1
CSCc1nnc(NC(=O)c2ccc(S(=O)(=O)N(C)C)cc2)o1 | 19* | 4 | 14 | 13 | 0 | 2
O=[N+]([O-])c1ccc(N2CCN(C(=S)NCc3ccc(Cl)cc3)CC2)cc1 | -20 | 20 | -19 | 29* | 2 | 14
CCC(=O)c1ccc(OCC(O)CN2CCN(C(c3ccccc3)c3ccccc3)CC2)cc1 (stereo unspecified) | -28 | 44* | -14 | 16 | -6 | 1
